Experimental data as given in ChEMBL document CHEMBL4725371, “A Novel Redox Modulator Induces a GPX4-Mediated Cell Death That Is Dependent on Iron and Reactive Oxygen Species” (J Med Chem, 2020).
Calls of active or inactive are those of the source. The rule behind the calls is not given here.

Key:
[1] = tested on: PANC-1; assay: Induction of reactive oxygen species in human PANC-1 cells at 10 uM measured after 1 hr by CM-H2DCFDA dye based fluorescence assay; format: functional, cell-based
In short: (§1)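 1.8 × 10⁴ cells per well were attached overnight, then loaded with 10 μM CM-H2DCFDA in HBSS for 40 min at 37 °C and washed. Compounds were added in HBSS. Fluorescence was read at Ex 483 / Em 530 nm. TBHP was the positive control. NAC at 3 mM was used where stated.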

[2] = tested on: MIA PaCa-2; assay: Down regulation of LRPPRC expression in human MIA PaCa-2 cells at 3 times IC50 measured after 4 hrs by proteomics analysis; format: functional, cell-based
[3] = tested on: MIA PaCa-2; assay: Induction of reactive oxygen species in human MIA PaCa-2 cells at 10 uM measured after 1 hr by CM-H2DCFDA dye based fluorescence assay; format: functional, cell-based; in short: as §1
[4] = Toxicity in CD-1 mouse assessed as death at 10 mg/kg, iv; format: organism-based; details: in vivo
In short: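 CD-1 mice given a single IV injection at 10 mg/kg, three mice per group. Blood was drawn into heparinized pipettes at 0.5, 2, 4 and 7 h for plasma LC-MS/MS. Deaths were noted over the course of the study.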

[5] = Half life in mouse plasma at 500 uM by LC-MS/MS analysis; format: ADME, cell-free; details: 500 µM
In short: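 Compound (500 μM DMSO stock) was added at 1 μL per 500 μL pooled plasma. Samples were taken at 0, 0.17, 0.5, 1, 2 and 4 h and centrifuged at 3500 g for 10 min. Supernatant was run by LC-MS/MS. t1/2 came from the slope of ln(compound/internal standard peak area) against time.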

[6] = Drug metabolism in mouse plasma assessed as 2-amino-3-[6-[4-(4-methylpiperazin-1-yl)anilino]-5,8-dioxo-quinazolin-7-yl]sulfanyl-propanoic acid formation at 500 uM measured after 0.5 hrs by LC-MS/MS analysis; format: ADME, cell-free
In short: (§2)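 Compound (500 μM DMSO stock, 1 μL per 500 μL) was incubated in pooled mouse plasma. Samples were taken at 0.5 h and metabolites identified by LC-MS/MS.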

[7] = tested on: PANC-1; assay: Synergistic inhibition of colony formation in human PANC-1 cells at 0.125 to 0.5 uM measured after 24 hrs in presence of napabucasin by crystal violet staining based assay; format: functional, cell-based; details: dose microM 0.125-0.5, time 24.0 hrs
In short: (§3)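 Colony formation in 96-well plates seeded at 300 (MIA PaCa-2) or 600 (PANC-1) cells/well. Napabucasin, As2O3 or olaparib added 1 h before test compound; drugs on cells 24 h. Plates kept until controls were 80–90% confluent (7–9 days), then stained with 0.05% crystal violet and quantified. Synergy scored by HSA and Bliss models.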

[8] = tested on: MIA PaCa-2; assay: Synergistic inhibition of colony formation in human MIA PaCa-2 cells at 0.25 to 0.5 uM measured after 24 hrs in presence of napabucasin by crystal violet staining based assay; format: functional, cell-based; details: dose microM 0.25-0.5, time 24.0 hrs; in short: as §3
[9] = tested on: CT26; assay: Antitumor activity against mouse CT26 cells implanted in Balb/c mouse assessed as tumor shrinkage at 20 mg/kg, ip; format: functional, organism-based
In short: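 Female Balb/c mice aged 5–6 weeks, implanted subcutaneously in right flank with 1 × 10⁶ CT-26 cells in DPBS. Dosing began 7 days later with randomisation (n = 5/group, mean tumour 97–117 mm³). IV dosing was 3 times weekly and IP dosing was given. Vehicle control given daily IP. Mice were euthanised four hours post-dose after 17 days of dosing.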

[10] = tested on: PANC-1; assay: Down regulation of LRPPRC expression in human PANC-1 cells at 3 times IC50 measured after 1 to 24 hrs by proteomics analysis; format: functional, cell-based; details: time hrs 1-24
[11] = Drug metabolism in mouse plasma assessed as 5,8-dimethoxy-N-[4-(4-methylpiperazin-1-yl)phenyl]quinazolin-6-amine formation at 500 uM measured after 0.5 hrs by LC-MS/MS analysis; format: ADME, cell-free; in short: as §2
[12] = tested on: PANC-1; assay: Cytotoxicity against human PANC-1 cells measured after 72 hrs by MTT assay; format: functional, cell-based; details: PANC-1, 72 h
In short: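 Cells were kept in RPMI 1640 with 10% FBS at 37 °C, 5% CO₂, under 35 passages. Cells were seeded, attached overnight and treated with compound or DMSO for 72 h. MTT was added at 0.3 mg/mL for 3 h, then dissolved in DMSO and read as absorbance at 570 nm. IC50 was fitted from the curve. Values are mean ± sd of three independent experiments.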

[13] = tested on: MIA PaCa-2; assay: Down regulation of LRPPRC expression in human MIA PaCa-2 cells at 3 times IC50 measured after 4 hrs in presence of NQO1 inhibitor dicoumarol by proteomics analysis; format: functional, cell-based
[14] = tested on: MIA PaCa-2; assay: Inhibition of colony formation in human MIA PaCa-2 cells at 0.5 to 2 uM measured after 7 to 9 days in presence of N-acetylcysteine by crystal violet staining based assay; format: functional, cell-based; details: dose microM 0.5-2, time day 7-9
In short: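 Cells seeded overnight in 96-well plates at 300 cells/well (MIA PaCa-2) or 600 cells/well (BxPC-3), in RPMI 1640 with 10% FBS. Inhibitor added 1 h before compound, then continuous exposure for 7–9 days until control wells were 80–90% confluent. Stained with 0.05% crystal violet for 30 min, imaged after overnight drying and quantified.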

[15] = tested on: MIA PaCa-2; assay: Synergistic inhibition of colony formation in human MIA PaCa-2 cells at 0.25 uM measured after 24 hrs in presence of As2O3 by crystal violet staining based assay; format: functional, cell-based; in short: as §3
[16] = tested on: PANC-1; assay: Down regulation of PNPT1 expression in human PANC-1 cells at 3 times IC50 measured after 1 to 24 hrs by proteomics analysis; format: functional, cell-based; details: time hrs 1-24

CN1CCN(c2ccc(NC3=CC(=O)c4ncncc4C3=O)cc2)CC1
Activity [1]: Active
Activity [2]: Active
Activity [3]: Active
Activity [4]: Toxic
t1/2 [5]: 6 min
Drug metabolism [6]: Metabolite_Detected
inhibition [7]: Active
inhibition [8]: Active
Activity [9]: Active
Activity [10]: inactive
Drug metabolism [11]: Metabolite_Detected
IC50 [12]: 340 nM
Activity [13]: inactive
inhibition [14]: inactive
inhibition [15]: Active
Activity [16]: inactive
